{"source": "ChEMBL document CHEMBL4043283", "about": "“Discovery and Preclinical Development of IIIM-290, an Orally Active Potent Cyclin-Dependent Kinase Inhibitor” (J Med Chem, 2018)", "key": {"[1]": {"test": "Half life in dog liver microsomes at 100 uM after 30 mins by LC-MS/MS analysis", "type": "ADME, Canis lupus familiaris, microsome"}, "[2]": {"target": "CDK2/Cyclin A2 (Homo sapiens) (UniProt P24941+P20248)", "test": "Inhibition of CDK2/cyclin A (unknown origin) at 0.5 uM using histone H1 as substrate after 30 mins in presence of [33P]-gamma-ATP by filter binding assay relative to control", "type": "protein-complex assay"}, "[3]": {"test": "Elimination half life in BALB/c mouse at 1 mg/kg, iv by LC-MS/MS analysis", "type": "ADME, organism-based", "conditions": "in vivo, read-out: beta t1/2 (converted)"}, "HL-60 [4]": {"system": "HL-60", "test": "Growth inhibition of human HL60 cells at 10 uM after 48 hrs by MTT assay relative to control", "type": "functional", "conditions": "HL-60, 48 h, read-out: GI", "method_in_brief": "(§1)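 Single-concentration primary screen at 10 μM by MTT assay. Cells were NCI-sourced cancer lines grown in appropriate medium at 37 °C, 95% humidity, 5% CO2. Growth inhibition is expressed relative to control.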"}, "[5]": {"test": "Chemical stability of compound in hydrochloric acid buffer at pH 1.2 assessed as parent compound remaining at 120 ug/ml after 24 hrs by HPLC method", "type": "physicochemical", "conditions": "read-out: Stability"}, "Mus musculus [6]": {"system": "Mus musculus", "test": "Toxicity in CD1 nude mouse xenografted with human HCT116 cells assessed as mortality at 50 mg/kg, po qd administered on day 10 to 25 post tumor inoculation", "type": "organism-based", "conditions": "in vivo"}, "[7]": {"test": "Pancreas to plasma partition coefficient, Kp of the compound in BALB/c mouse at 30 mg/kg, po measured at 8 hrs", "type": "ADME, organism-based", "conditions": "pancreas and plasma"}, "[8]": {"test": "Growth inhibition of human FR2 cells after 48 hrs by MTT assay", "type": "cell-based", "method_in_brief": "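fR2 is a normal epithelial line of ECACC type. Cells were grown in appropriate medium at 37 °C, 95% humidity, 5% CO2. Antiproliferative effect measured by MTT assay, with GI50 values derived from concentration-response testing.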"}, "LOX IMVI": {"system": "LOX IMVI", "test": "Growth inhibition of human LOXIMVI cells after 48 hrs by MTT assay", "type": "functional", "method_in_brief": "(§2)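 Cancer cell lines sourced from the National Cancer Institute (USA). Cells kept in appropriate growth medium at 37 °C, 95% humidity, 5% CO2. Antiproliferation read by tetrazolium (MTT) assay. GI50 values were determined only for compounds selected after an initial single-concentration screen.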"}, "[9]": {"test": "Pancreas to plasma partition coefficient, Kp of the compound in Sprague-Dawley rat at 30 mg/kg, po measured at 1 hr", "type": "ADME, organism-based", "conditions": "pancreas and plasma"}, "Cytochrome P450 2D6": {"target": "Cytochrome P450 2D6 (Homo sapiens, UniProt P10635)", "sequence (P10635 whole entry)": "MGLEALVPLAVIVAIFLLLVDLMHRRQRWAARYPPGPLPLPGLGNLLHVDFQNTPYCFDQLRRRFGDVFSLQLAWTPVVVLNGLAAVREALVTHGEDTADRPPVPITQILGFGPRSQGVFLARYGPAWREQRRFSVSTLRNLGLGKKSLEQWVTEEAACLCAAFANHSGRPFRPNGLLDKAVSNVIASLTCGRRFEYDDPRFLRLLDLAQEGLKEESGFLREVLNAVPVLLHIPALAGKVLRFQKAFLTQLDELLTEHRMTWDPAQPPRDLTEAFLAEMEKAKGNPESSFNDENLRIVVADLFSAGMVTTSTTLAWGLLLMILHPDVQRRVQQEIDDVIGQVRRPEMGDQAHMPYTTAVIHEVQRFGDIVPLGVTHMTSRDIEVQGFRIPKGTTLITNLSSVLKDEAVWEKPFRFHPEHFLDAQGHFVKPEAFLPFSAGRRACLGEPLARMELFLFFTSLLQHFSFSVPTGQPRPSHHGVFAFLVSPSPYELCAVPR", "test": "Inhibition of human CYP2D6 using fluorogenic substrate preincubated with co-factor for 10 mins followed by enzyme-substrate addition by fluorometric method", "type": "ADME", "method_in_brief": "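Cofactor plus test item or vehicle, in triplicate, preincubated 10 min at 37 °C; prewarmed enzyme–substrate mix added and incubated at 37 °C with shaking. Quench: acetonitrile (CYP2C19, CYP3A4) or 0.25 M Tris in 60% methanol (CYP2C9, CYP2D6). Metabolite fluorescence read; % inhibition computed against enzyme controls and enzyme-free blanks.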"}, "[10]": {"target": "T1, Cyclin-dependent kinase 5/CDK5 activator 1 (Homo sapiens, UniProt Q00535)", "T1 sequence (Q00535 whole entry)": "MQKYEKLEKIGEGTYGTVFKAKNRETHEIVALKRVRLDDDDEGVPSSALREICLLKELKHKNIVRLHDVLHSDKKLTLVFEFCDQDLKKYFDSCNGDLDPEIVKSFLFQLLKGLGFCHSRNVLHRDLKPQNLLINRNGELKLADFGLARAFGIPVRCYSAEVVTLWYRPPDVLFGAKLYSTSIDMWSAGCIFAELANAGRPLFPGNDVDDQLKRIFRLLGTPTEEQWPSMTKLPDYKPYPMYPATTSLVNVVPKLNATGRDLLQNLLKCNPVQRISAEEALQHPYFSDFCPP", "T1 sequence (Q15078 whole entry, further chain)": "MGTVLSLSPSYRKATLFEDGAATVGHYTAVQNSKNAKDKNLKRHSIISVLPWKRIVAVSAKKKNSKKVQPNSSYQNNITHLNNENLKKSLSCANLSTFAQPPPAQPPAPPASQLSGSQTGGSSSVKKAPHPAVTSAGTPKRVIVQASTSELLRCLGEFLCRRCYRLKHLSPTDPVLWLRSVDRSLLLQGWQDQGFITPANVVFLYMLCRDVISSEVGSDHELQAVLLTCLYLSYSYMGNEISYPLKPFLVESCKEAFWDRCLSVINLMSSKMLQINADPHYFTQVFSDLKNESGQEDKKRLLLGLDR", "test": "Inhibition of CDK5/cyclin p35 (unknown origin) after 30 mins in presence of [33P]-gamma-ATP by filter binding assay", "type": "protein-complex assay"}, "[11]": {"test": "Chemical stability of compound in phosphate buffer at pH 4 assessed as parent compound remaining at 120 ug/ml after 24 hrs by HPLC method", "type": "physicochemical", "conditions": "read-out: Stability"}, "[12]": {"test": "Intrinsic clearance in mouse liver microsomes assessed per mg of protein at 100 uM after 30 mins by LC-MS/MS analysis", "type": "ADME, microsome", "conditions": "read-out: CLH"}, "[13]": {"test": "Pancreas to plasma partition coefficient, Kp of the compound in Sprague-Dawley rat at 30 mg/kg, po measured at 0.5 hrs", "type": "ADME, organism-based", "conditions": "pancreas and plasma"}, "[14]": {"test": "Acute toxicity in po dosed Wistar rat assessed as mortality", "type": "organism-based", "conditions": "in vivo"}, "[15]": {"target": "T1, Cyclin-dependent kinase 5/CDK5 activator 1", "test": "Inhibition of CDK5/cyclin p25 (unknown origin) after 30 mins in presence of [33P]-gamma-ATP by filter binding assay", "type": "protein-complex assay"}, "MIA PaCa-2 [16]": {"system": "MIA PaCa-2", "test": "Cell cycle arrest in human MIAPaCa2 cells assessed as accumulation at G1 phase at 1.5 uM after 24 hrs by propidium iodide staining-based flow cytometric method (reference value: 36%)", "type": "functional"}, "Caco-2": {"system": "Caco-2", "test": "Growth inhibition of human Caco2 cells at 10 uM after 48 hrs by MTT assay relative to control", "type": "functional", "conditions": "Caco-2, 48 h, read-out: GI", "method_in_brief": "as §1"}, "MIA PaCa-2 [17]": {"system": "MIA PaCa-2", "test": "Cell cycle arrest in human MIAPaCa2 cells assessed as accumulation at G2 phase at 1.5 uM after 24 hrs by propidium iodide staining-based flow cytometric method (reference value: 30%)", "type": "functional"}, "Mus musculus [18]": {"system": "Mus musculus", "test": "Toxicity in CD1 nude mouse xenografted with human MIAPaCa2 cells assessed as change in body weight at 25 to 50 mg/kg, po qd administered on day 10 to 25 post tumor inoculation", "type": "organism-based", "conditions": "in vivo"}, "[19]": {"test": "Toxicity in po dosed Swiss albino mouse allografted with Swiss mouse EAC administered for 9 day", "type": "organism-based", "conditions": "in vivo"}, "MDA-MB-231": {"system": "MDA-MB-231", "test": "Growth inhibition of human MDA-MB-231 cells after 48 hrs by MTT assay", "type": "functional", "conditions": "MDA-MB-231, 48 h", "method_in_brief": "as §2"}, "MIA PaCa-2 [20]": {"system": "MIA PaCa-2", "test": "Growth inhibition of human MIAPaCa2 cells at 10 uM after 48 hrs by MTT assay relative to control", "type": "functional", "conditions": "MIA PaCa-2, 48 h, read-out: GI", "method_in_brief": "as §1"}, "[21]": {"test": "Half life in Sprague-Dawley rat at 3 mg/kg, po by LC-MS/MS analysis", "type": "ADME, organism-based", "conditions": "in vivo"}, "MOLT-4 [22]": {"system": "MOLT-4", "test": "Antitumor activity against human MOLT4 cells xenografted in CD1 nude mouse assessed as tumor growth inhibition at 25 mg/kg, po qd administered on day 10 to 25 post tumor inoculation", "type": "functional, organism-based"}, "HCT-116": {"system": "HCT-116", "test": "Growth inhibition of human HCT116 cells after 48 hrs by MTT assay", "type": "functional", "conditions": "HCT-116, 48 h", "method_in_brief": "as §2"}, "HOP-62": {"system": "HOP-62", "test": "Growth inhibition of human HOP62 cells after 48 hrs by MTT assay", "type": "functional", "conditions": "HOP-62, 48 h", "method_in_brief": "as §2"}, "MOLT-4 [23]": {"system": "MOLT-4", "test": "Antitumor activity against human MOLT4 cells xenografted in CD1 nude mouse assessed as tumor growth inhibition at 50 mg/kg, po qd administered on day 10 to 25 post tumor inoculation relative to control", "type": "functional", "conditions": "MOLT-4, po, 240 h, read-out: TGI"}, "[24]": {"test": "Ionization constant, pKa of compound by UV spectrophotometric analysis", "type": "physicochemical"}, "HL-60 [25]": {"system": "HL-60", "test": "Growth inhibition of human HL60 cells after 48 hrs by MTT assay", "type": "functional", "conditions": "HL-60, 48 h", "method_in_brief": "as §2"}, "[26]": {"test": "Ratio of Cmax in BALB/c mouse at 30 mg/kg, po to GI50 for human HL60 cells"}, "[27]": {"test": "Cmax in BALB/c mouse at 3 mg/kg, po by LC-MS/MS analysis", "type": "ADME, organism-based", "design": "dose 3 mg/kg, route oral", "conditions": "in vivo"}, "PBL": {"system": "PBL", "test": "Genotoxicity in human PBL at 0.125 to 2 ug/ml in presence of cytokinesis blocking agent cytochalasin B and liver S9 fraction by micronucleus test", "type": "toxicity, cell-based"}, "[28]": {"test": "Ratio of Cmax in BALB/c mouse at 30 mg/kg, po to GI50 for human MIAPaCa2 cells"}}, "note": "Activity calls are given as the source filed them. No cut-off for these calls is given here."}
{"smiles": "CN1CC[C@H](c2c(O)cc(O)c3c(=O)cc(/C=C/c4c(Cl)cccc4Cl)oc23)[C@H](O)C1", "values": [{"measurement": "half-life at 100 µM", "setting": "[1]", "result": 0.4, "unit": "h"}, {"measurement": "inhibition", "setting": "[2]", "result": 90, "unit": "%"}, {"measurement": "half-life", "setting": "[3]", "result": 5.46, "unit": "h"}, {"measurement": "inhibition of growth at 10 µM", "setting": "HL-60 [4]", "result": 90, "unit": "%"}, {"measurement": "remaining at 24 h, 120 ug/ml", "setting": "[5]", "result": 100, "unit": "%"}, {"measurement": "Activity", "setting": "Mus musculus [6]", "result": "Non-Toxic"}, {"measurement": "Kp at 8 h", "setting": "[7]", "result": 6.79}, {"measurement": "GI50 at 48 h", "setting": "[8]", "result": 19, "unit": "µM"}, {"measurement": "GI50", "setting": "LOX IMVI", "result": 4, "unit": "µM"}, {"measurement": "Kp at 1 h", "setting": "[9]", "result": 4.1}, {"measurement": "IC50", "setting": "Cytochrome P450 2D6", "result": "> 20", "unit": "µM"}, {"measurement": "IC50", "setting": "[10]", "result": 0.0157, "unit": "µM"}, {"measurement": "remaining at 24 h, 120 ug/ml", "setting": "[11]", "result": 100, "unit": "%"}, {"measurement": "microsomal CLint at 100 µM", "setting": "[12]", "result": "< 8.8", "unit": "µL/min/mg"}, {"measurement": "Kp at 0.5 h", "setting": "[13]", "result": 5.3}, {"measurement": "LD50", "setting": "[14]", "result": 1000, "unit": "mg/kg"}, {"measurement": "IC50", "setting": "[15]", "result": 0.0155, "unit": "µM"}, {"measurement": "Activity", "setting": "MIA PaCa-2 [16]", "result": 48, "unit": "%"}, {"measurement": "inhibition of growth at 10 µM", "setting": "Caco-2", "result": 68, "unit": "%"}, {"measurement": "Activity", "setting": "MIA PaCa-2 [17]", "result": 19, "unit": "%"}, {"measurement": "Activity", "setting": "Mus musculus [18]", "result": "Non-Toxic"}, {"measurement": "MTD at 216 h", "setting": "[19]", "result": 100, "unit": "mg/kg"}, {"measurement": "GI50", "setting": "MDA-MB-231", "result": 4, "unit": "µM"}, {"measurement": "inhibition of growth at 10 µM", "setting": "MIA PaCa-2 [20]", "result": 88, "unit": "%"}, {"measurement": "half-life", "setting": "[21]", "result": 4.67, "unit": "h"}, {"measurement": "TGI", "setting": "MOLT-4 [22]", "result": "inactive"}, {"measurement": "GI50", "setting": "HCT-116", "result": 5, "unit": "µM"}, {"measurement": "GI50", "setting": "HOP-62", "result": 7, "unit": "µM"}, {"measurement": "inhibition in vivo at 50 mg/kg", "setting": "MOLT-4 [23]", "result": "40 to 52", "unit": "%"}, {"measurement": "pKa", "setting": "[24]", "result": 5.4}, {"measurement": "GI50", "setting": "HL-60 [25]", "result": 0.9, "unit": "µM"}, {"measurement": "Ratio", "setting": "[26]", "result": 4}, {"measurement": "Cmax", "setting": "[27]", "result": 216, "unit": "nM"}, {"measurement": "Activity", "setting": "PBL", "result": "Non-Toxic"}, {"measurement": "Ratio", "setting": "[28]", "result": 4}]}
